Bioassay records: PubChem, several laboratories
This is a sample that favours compounds with a hit; in the whole collection about 2.2% have one here.
PERK inhibitor: human PERK inhibition, primary cell-based screen | actives 0.17% (n = 220,000) | CHO PERK-DD fusion, SEAP luminescence translation reporter | AID 1416 | Q9NZJ5 | inhibition, % at 5.6 µM;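 active means inhibition above the mean inhibition of all tested compounds plus 3 SD, set separately per screening campaign, cut at about 2.9% in these data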;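 further: PERK kinase domain activated by AP20187 dimerizer at 100 nM; 0% = DMSO with dimerizer and 100% = rapamycin at 8.4 µM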
Biofilm kill mix: mixtures killing C. albicans biofilm; AID 1242; inhibition, % at 7.6 µM; actives 0.02% (n = 120,000); C. albicans biofilm persisters + clotrimazole, fluorescence viability; primary screen in compound mixtures of four per well;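 further: compounds exposed to preformed 24 h biofilms for 48 h; 0% = untreated biofilm control and 100% = clotrimazole plus chlorhexidine kill blank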
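System: C. albicans CAF4-2 wild-type biofilms; Medium: RPMI/MOPS medium, pH 7.0; Reagent: Clotrimazole, 50 µg/mL; Times: biofilm formation 24 h, compound exposure 48 h, 37 °C; Detection: 2-h Alamar Blue fluorescence, 535/590 nm excitation/emission; Evaluation: percent inhibition of biofilm viability.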
14-3-3 Bad PPI: disrupts binding of bovine 14-3-3 zeta to phospho-Bad peptide. P63103. TR-FRET 14-3-3zeta/Dy647-pBad peptide displacement, 1 h. inhibition, % at 21.7 µM. actives 0.71% (n = 220,000). AID 781;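 active means inhibition above about 70%, limit read from the data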;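 further: 0% = full 14-3-3 plus peptide FRET controls and 100% = background without 14-3-3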
Target sequence (P63103 whole entry, looked up): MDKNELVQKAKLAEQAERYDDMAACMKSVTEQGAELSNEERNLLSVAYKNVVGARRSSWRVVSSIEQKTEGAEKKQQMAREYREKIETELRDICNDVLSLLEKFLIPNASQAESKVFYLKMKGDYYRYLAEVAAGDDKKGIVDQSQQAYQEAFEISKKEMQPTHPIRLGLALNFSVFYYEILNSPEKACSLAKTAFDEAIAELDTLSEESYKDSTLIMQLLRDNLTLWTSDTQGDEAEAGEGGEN
p97 inhibitor: blocks human p97 ATPase activity. P55072. actives 0.42% (n = 220,000). inhibition, % at 8 µM. recombinant p97 ATPase, Kinase-Glo ATP luminescence, 3 h; in the data active means inhibition above about 15%;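 further: 0% = DMSO vehicle and 100% = wells lacking enzyme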
eIF4E-4G inh: blocks eIF4E binding to eIF4G; P63073+Q04637; TR-FRET eIF4E-eIF4GI(517-606) binding, 2 h; inhibition, % at 21.7 µM; actives 0.37% (n = 220,000); AID 782;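 active means inhibition above about 30%, limit read from the data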;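 further: 0% = full FRET control wells and 100% = background wells lacking eIF4GI fragment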
Hck Nef HTS: inhibitors of human Hck kinase activated by Nef; P08631; actives 0.68% (n = 220,000); AID 463187; Recombinant Hck-YEEI plus Nef, Z-Lyte FRET kinase assay; inhibition, % at 20 µM;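 active means Hck-Nef kinase inhibition above about 50%, limit read from the data; inactive means inhibition below that limit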;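 further: 0% = DMSO with Hck plus Nef and 100% = Hck alone without Nef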
* marks the source's active call; other numbers are inactive results; [ ] = dose if it differs, or a comment.

How did CCn1c(=O)c(-[n+]2ccccc2)c(O)c2ccccc21 do in these assays?
PERK inhibitor: 1; 14-3-3 Bad PPI: 72*; p97 inhibitor: 4; eIF4E-4G inh: 3; Hck Nef HTS: 1

How did Clc1ccccc1-c1nc(-c2ccncc2)no1 do in these assays?
PERK inhibitor: 1; Biofilm kill mix: 13; 14-3-3 Bad PPI: 73*; p97 inhibitor: -6; eIF4E-4G inh: 6; Hck Nef HTS: 3

What do the screens show for `CCCCCOCC1CC(C/C(C)=N/Nc2nc(-c3ccccc3)cs2)C(=O)O1` (stereo not drawn)?
PERK inhibitor: 0; 14-3-3 Bad PPI: 81*; p97 inhibitor: 0; eIF4E-4G inh: 8; Hck Nef HTS: 2

How did CCO/C(=C/c1sc2ccc(OC)cc2[n+]1CCCS(=O)(=O)[O-])CC do in these assays?
PERK inhibitor: 0; 14-3-3 Bad PPI: 29; p97 inhibitor: 3; eIF4E-4G inh: -3; Hck Nef HTS: 4

How did CCOC(=O)c1c(C)[nH]c(C(=O)CN2CCN(CC)CC2)c1C do in these assays?
PERK inhibitor: 0; Biofilm kill mix: 21; 14-3-3 Bad PPI: 31; p97 inhibitor: 6; eIF4E-4G inh: 54*; Hck Nef HTS: 13

How did CCc1cc(=O)oc2cc3occ(C)c3cc12 do in these assays?
PERK inhibitor: 1; Biofilm kill mix: 9; 14-3-3 Bad PPI: 4; p97 inhibitor: 0; eIF4E-4G inh: 19; Hck Nef HTS: 8

Results for O=C(NNC(=O)c1ccc(SCC2CCCO2)c([N+](=O)[O-])c1)c1ccc(F)cc1 (stereo not drawn) ?
PERK inhibitor: 0; 14-3-3 Bad PPI: 4; p97 inhibitor: -1; eIF4E-4G inh: 2; Hck Nef HTS: 0

Results for CCC(C)(C)n1nnnc1C(c1ccc(O)c(OC)c1)N1CCc2ccccc2C1 (stereo not drawn) ?
PERK inhibitor: 0; 14-3-3 Bad PPI: 82*; p97 inhibitor: 5; eIF4E-4G inh: 5; Hck Nef HTS: 1

Results for CCc1ccc(/C=C2/Sc3ccccc3N(CC(=O)NCCCOC)C2=O)cc1 ?
PERK inhibitor: 0; Biofilm kill mix: 16; 14-3-3 Bad PPI: 2; p97 inhibitor: 2; eIF4E-4G inh: -3; Hck Nef HTS: 18

What do the screens show for `COc1cccc(Nc2nc(-c3sc(NC(=O)c4ccccc4)nc3C)cs2)c1`?
PERK inhibitor: -1; 14-3-3 Bad PPI: 52; p97 inhibitor: -5; eIF4E-4G inh: -12; Hck Nef HTS: -1

Results for O=C(O)c1cc(N/N=C/C=C/c2ccccc2[N+](=O)[O-])ccc1Cl ?
PERK inhibitor: 0; Biofilm kill mix: -3; 14-3-3 Bad PPI: 4; p97 inhibitor: 12; eIF4E-4G inh: 3; Hck Nef HTS: 6

What do the screens show for `NC(=S)N/N=C/c1coc2cc(Br)ccc2c1=O`?
PERK inhibitor: 0; Biofilm kill mix: 1; 14-3-3 Bad PPI: -4; p97 inhibitor: -2; eIF4E-4G inh: -5; Hck Nef HTS: 30

How did Cc1cccc(-n2cnc(C(=O)O)c2)n1 do in these assays?
PERK inhibitor: 1; Biofilm kill mix: -14; 14-3-3 Bad PPI: 1; p97 inhibitor: 7; eIF4E-4G inh: 5; Hck Nef HTS: 20

What do the screens show for `CCc1cccc(NC(=O)Cn2cc(C=O)c3ccccc32)c1`?
PERK inhibitor: 2; Biofilm kill mix: -1; 14-3-3 Bad PPI: -14; p97 inhibitor: 4; eIF4E-4G inh: 2; Hck Nef HTS: 18

Results for C#Cc1ccc([C@@H]2C=C(C(=O)N3CCN(Cc4ccc5c(c4)OCO5)CC3)O[C@H](OCCCCO)C2)cc1 ?
PERK inhibitor: 1; Biofilm kill mix: 17; 14-3-3 Bad PPI: -3; p97 inhibitor: 1; eIF4E-4G inh: -4; Hck Nef HTS: 14

How did Clc1ccc(Cc2ccc(SCc3ccccc3)nn2)c(Cl)c1 do in these assays?
PERK inhibitor: 1; 14-3-3 Bad PPI: 72*; p97 inhibitor: -1; eIF4E-4G inh: -12; Hck Nef HTS: 2

Results for O=S(=O)(Nc1cc(Sc2ncn[nH]2)c(O)c2ccccc12)c1ccccc1 ?
PERK inhibitor: 0; Biofilm kill mix: 3; 14-3-3 Bad PPI: 71*; p97 inhibitor: 29*; eIF4E-4G inh: 27; Hck Nef HTS: -7

Results for N=c1c(C(=O)NCc2ccco2)cc2c(=O)n3ccccc3nc2n1CC1CCCO1 (stereo not drawn) ?
PERK inhibitor: 0; p97 inhibitor: 5; Hck Nef HTS: 47

Results for CNC(=O)c1c(NC(=O)c2cccc(N3C(=O)CCC3=O)c2)sc2c1CCCC2 ?
PERK inhibitor: -1; Biofilm kill mix: 20; 14-3-3 Bad PPI: -3; p97 inhibitor: 2; eIF4E-4G inh: -2; Hck Nef HTS: 4

What do the screens show for `O=C(O)c1ccccc1N/N=C\c1ccnc2ccccc12`?
PERK inhibitor: 1; 14-3-3 Bad PPI: 78*; p97 inhibitor: -1; eIF4E-4G inh: 0; Hck Nef HTS: -2

Results for CNC(=S)Nc1cccc(C(C)=O)c1 ?
PERK inhibitor: 0; Biofilm kill mix: 15; 14-3-3 Bad PPI: -5; p97 inhibitor: 2; eIF4E-4G inh: 2; Hck Nef HTS: 73*

How did COc1ccc(CN2CCN(C(=O)c3cccs3)CC2)cc1Br do in these assays?
PERK inhibitor: 0; 14-3-3 Bad PPI: 78*; p97 inhibitor: 2; eIF4E-4G inh: 19; Hck Nef HTS: 2

What do the screens show for `O=C(NNC(=O)C1CCN(Cc2ccccc2)CC1)c1cccs1`?
PERK inhibitor: 1; Biofilm kill mix: 15; 14-3-3 Bad PPI: 73*; p97 inhibitor: -3; eIF4E-4G inh: 0; Hck Nef HTS: 3

What do the screens show for `CCCS(=O)(=O)N1CCN(S(=O)(=O)c2ccccc2)CC1`?
PERK inhibitor: -1; 14-3-3 Bad PPI: 5; p97 inhibitor: 2; eIF4E-4G inh: 64*; Hck Nef HTS: -2

What do the screens show for `CC(C)(C)N1C(=O)c2ccccc2NC(=O)N1Cc1ccccc1`?
PERK inhibitor: -1; 14-3-3 Bad PPI: -4; p97 inhibitor: 1; eIF4E-4G inh: -4; Hck Nef HTS: 2

Results for Nc1nc(NCc2ccco2)nc(N2CCN(Cc3ccccc3)CC2)c1[N+](=O)[O-] ?
PERK inhibitor: -2; Biofilm kill mix: 4; 14-3-3 Bad PPI: 1; p97 inhibitor: 4; eIF4E-4G inh: -5; Hck Nef HTS: 17

Results for CCCCNC(=O)c1cc2c(=O)n3cccc(C)c3nc2n(Cc2ccccc2)c1=N ?
PERK inhibitor: -1; 14-3-3 Bad PPI: 75*; p97 inhibitor: 0; eIF4E-4G inh: 6; Hck Nef HTS: 10

Results for O=C1C(=Cc2cccn2-c2ccc(O)cc2)C(=O)c2ccccc21 ?
PERK inhibitor: 2; 14-3-3 Bad PPI: 84*[fluorescence artefact?]; p97 inhibitor: 7; eIF4E-4G inh: -3; Hck Nef HTS: 14
